Key:
Rattus norvegicus [1] = test: Effect of compound was measured on serum total triglycerides in male Dawley rats at the dose of 0.4 mmol/kg (day-1); assay type: functional, organism-based
Method in brief: (§1)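 Serum triglycerides were measured with an enzymatic triglyceride reagent on a bichromatic analyzer. Rats were male Sprague-Dawley (180-210 g) fed a high-cholesterol diet, n = 6 per group, dosed orally twice daily for 14 days in 0.25% methylcellulose or vehicle. They were fasted 16-18 h before blood collection on days -1, +4, +7, +10 (orbital plexus, light ether) and +14 (aorta). Analysis was repeated-measures ANOVA with Duncan's test.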

Rattus norvegicus [2] = test: Effect of compound was measured on serum alpha-lipoprotein in male Dawley rats at the dose of 0.2 mmol/kg (day+7).; assay type: functional
Method in brief: (§2)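 Male Sprague-Dawley rats (180-210 g) fed a high-cholesterol diet for 1 week before and throughout dosing. Groups of n = 6 were dosed orally twice daily for 14 days in 0.25% methylcellulose, with vehicle controls. Rats were fasted 16-18 h before orbital bleeds on days -1, +4, +7 and +10, and by aortic exsanguination on day +14. Serum α-lipoprotein cholesterol was measured by polyanionic precipitation, in mg/dL ± SD.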

Rattus norvegicus [3] = test: Effect of compound was measured on serum alpha-lipoprotein in male Dawley rats at the dose of 0.4 mmol/kg (day+10).; assay type: functional; method in brief: as §2
[4] = Effect of compound was measured on serum heparin-MnCl2 precipated ipoprotein Dawley rats at 0.4 mmol/kg dose(day-1).; assay type: functional
Method in brief: (§3)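 Cholesterol-fed male Sprague-Dawley rats, n = 6 per group, given compound or 0.25% methylcellulose orally twice daily for 14 days, and fasted 16-18 h before each bleed (days -1, +4, +7, +10, +14). Heparin-MnCl2 precipitable lipoprotein cholesterol was taken as serum total cholesterol minus α-lipoprotein cholesterol. It is reported as a ratio to α-LP cholesterol ± SD. Analysis was ANOVA with repeated measures and Duncan's test.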

[5] = Effect of compound was measured on serum heparin-MnCl2 precipated ipoprotein Dawley rats at 0.2 mmol/kg dose(day+10).; assay type: functional; method in brief: as §3
[6] = Effect of compound was measured on serum heparin-MnCl2 precipated ipoprotein Dawley rats at 0.2 mmol/kg dose(day+7).; assay type: functional; method in brief: as §3
Rattus norvegicus [7] = test: Effect of compound was measured on serum alpha-lipoprotein in male Dawley rats at the dose of 0.4 mmol/kg (day-1).; assay type: functional; method in brief: as §2
Rattus norvegicus [8] = test: Effect of compound was measured on serum alpha-lipoprotein in male Dawley rats at the dose of 0.4 mmol/kg (day14).; assay type: functional; method in brief: as §2
Rattus norvegicus [9] = test: Effect of compound was measured on serum total cholesterol in male Dawley rats at the dose of 0.2 mmol/kg (day-1).; assay type: functional, organism-based
Method in brief: (§4)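 Serum total cholesterol was measured enzymatically on a bichromatic analyzer. Serum was separated after clotting on ice (2000g, 10 min), held at 4 °C and assayed within 48 h. Rats were male Sprague-Dawley on a high-cholesterol diet, n = 6, dosed orally twice daily for 14 days in 0.25% methylcellulose (1.0 mL/100 g). They were fasted 16-18 h before each bleed. Results are in mg/dL ± SD.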

Rattus norvegicus [10] = test: Effect of compound on liver TG levels in male Dawley rats at the dose of 0.4 mmol/kg; assay type: functional; parameters: unit: g/100 g wet liver
Method in brief: (§5)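 Male Sprague-Dawley rats (180-210 g) were kept on a high-cholesterol diet for 1 week before and throughout treatment. Groups of n = 6 received drug in 0.25% methylcellulose orally twice daily for 14 days, or vehicle. After a 16-18 h fast, livers were excised at day +14 and homogenized in 0.1 M Tris-HCl pH 7.2 with 1.15% KCl. Lipids were extracted from 25% w/v homogenate and reported as g/100 g wet liver ± SD; groups compared by ANOVA and Duncan's test.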

[11] = Effect of compound was measured on serum heparin-MnCl2 precipated ipoprotein Dawley rats at 0.2 mmol/kg dose(day+14).; assay type: functional; method in brief: as §3
Rattus norvegicus [12] = test: Effect of compound was measured on serum total cholesterol in male Dawley rats at the dose of 0.2 mmol/kg (day+4).; assay type: functional, organism-based; method in brief: as §4
Rattus norvegicus [13] = test: Effect of compound was measured on serum total triglycerides in male Dawley rats at the dose of 0.2 mmol/kg (day+4).; assay type: functional, organism-based; method in brief: as §1
Rattus norvegicus [14] = test: Effect of compound was measured on serum total cholesterol in male Dawley rats at the dose of 0.2 mmol/kg (day+7).; assay type: functional, organism-based; method in brief: as §4
Rattus norvegicus [15] = test: Effect of compound was measured on serum total triglycerides in male Dawley rats at the dose of 0.4 mmol/kg (day+4); assay type: functional, organism-based; method in brief: as §1
Rattus norvegicus [16] = test: Effect of compound was measured on serum total triglycerides in male Dawley rats at the dose of 0.2 mmol/kg (day+7).; assay type: functional, organism-based; method in brief: as §1
Rattus norvegicus [17] = test: Effect of compound was measured on serum total cholesterol in male Dawley rats at the dose of 0.4 mmol/kg (day+10).; assay type: functional, organism-based; method in brief: as §4
Rattus norvegicus [18] = test: Effect of compound on liver CH levels in male Dawley rats at the dose of 0.4 mmol/kg; assay type: functional; parameters: unit: g/100 g wet liver; method in brief: as §5
Rattus norvegicus [19] = test: Effect of compound was measured on serum total cholesterol in male Dawley rats at the dose of 0.4 mmol/kg (day+4).; assay type: functional, organism-based; method in brief: as §4
Rattus norvegicus [20] = test: Effect of compound was measured on serum alpha-lipoprotein in male Dawley rats at the dose of 0.2 mmol/kg (day+14).; assay type: functional; method in brief: as §2
Rattus norvegicus [21] = test: Effect of compound was measured on serum total cholesterol in male Dawley rats at the dose of 0.2 mmol/kg (day+14).; assay type: functional, organism-based; method in brief: as §4
Rattus norvegicus [22] = test: Effect of compound was measured on serum total cholesterol in male Dawley rats at the dose of 0.4 mmol/kg (day+7).; assay type: functional, organism-based; method in brief: as §4
[23] = Effect of compound was measured on serum heparin-MnCl2 precipated ipoprotein Dawley rats at 0.2 mmol/kg dose(day+4).; assay type: functional; method in brief: as §3
Rattus norvegicus [24] = test: Effect of compound was measured on serum total cholesterol in male Dawley rats at the dose of 0.2 mmol/kg (day+10).; assay type: functional, organism-based; method in brief: as §4
Rattus norvegicus [25] = test: Effect of compound was measured on serum total triglycerides in male Dawley rats at the dose of 0.4 mmol/kg (day+14).; assay type: functional, organism-based; method in brief: as §1
Rattus norvegicus [26] = test: Effect of compound on liver TG levels in male Dawley rats at the dose of 0.2 mmol/kg; assay type: functional; method in brief: as §5
Rattus norvegicus [27] = test: Effect of compound was measured on serum total triglycerides in male Dawley rats at the dose of 0.2 mmol/kg (day-1).; assay type: functional, organism-based; method in brief: as §1
Rattus norvegicus [28] = test: Effect of compound was measured on serum alpha-lipoprotein in male Dawley rats at the dose of 0.4 mmol/kg (day+7).; assay type: functional; method in brief: as §2
[29] = Effect of compound was measured on serum heparin-MnCl2 precipated ipoprotein Dawley rats at 0.4 mmol/kg dose(day+4).; assay type: functional; method in brief: as §3
Rattus norvegicus [30] = test: Effect of compound was measured on serum total triglycerides in male Dawley rats at the dose of 0.2 mmol/kg (day+14).; assay type: functional, organism-based; method in brief: as §1
Rattus norvegicus [31] = test: Effect of compound was measured on serum alpha-lipoprotein in male Dawley rats at the dose of 0.2 mmol/kg (day+4).; assay type: functional; method in brief: as §2
[32] = Effect of compound was measured on serum heparin-MnCl2 precipated ipoprotein Dawley rats at 0.4 mmol/kg dose(day+10).; assay type: functional; method in brief: as §3
[33] = Effect of compound was measured on serum heparin-MnCl2 precipated ipoprotein Dawley rats at 0.4 mmol/kg dose(day+14).; assay type: functional; method in brief: as §3
Rattus norvegicus [34] = test: Effect of compound was measured on serum total triglycerides in male Dawley rats at the dose of 0.4 mmol/kg (day+7).; assay type: functional, organism-based; method in brief: as §1
Rattus norvegicus [35] = test: Effect of compound was measured on serum alpha-lipoprotein in male Dawley rats at the dose of 0.2 mmol/kg (day-1).; assay type: functional; method in brief: as §2

O=C1C(O)=C(O)OC1c1ccc(Cl)cc1 (stereo not given)
Serum total triglycerides (Rattus norvegicus [1]): 193 mg/dL | Alpha-lipoprotein cholesterol (Rattus norvegicus [2]): 42.5 mg/dL | Alpha-lipoprotein cholesterol (Rattus norvegicus [3]): 52.2 mg/dL | Ratio [4]: 3.96 | Ratio [5]: 3.33 | Ratio [6]: 4.03 | Alpha-lipoprotein cholesterol (Rattus norvegicus [7]): 39.7 mg/dL | Alpha-lipoprotein cholesterol (Rattus norvegicus [8]): 61 mg/dL | serum total cholesterol (Rattus norvegicus [9]): 276 mg/dL | Liver TG (Rattus norvegicus [10]): 5.08 | Ratio [11]: 2.2 | serum total cholesterol (Rattus norvegicus [12]): 195 mg/dL | Serum total triglycerides (Rattus norvegicus [13]): 251 mg/dL | serum total cholesterol (Rattus norvegicus [14]): 204 mg/dL | Serum total triglycerides (Rattus norvegicus [15]): 167 mg/dL | Serum total triglycerides (Rattus norvegicus [16]): 204 mg/dL | serum total cholesterol (Rattus norvegicus [17]): 135 mg/dL | Liver CH levels (Rattus norvegicus [18]): 2.93 | serum total cholesterol (Rattus norvegicus [19]): 154 mg/dL | Alpha-lipoprotein cholesterol (Rattus norvegicus [20]): 48.5 mg/dL | serum total cholesterol (Rattus norvegicus [21]): 145 mg/dL | serum total cholesterol (Rattus norvegicus [22]): 125 mg/dL | Ratio [23]: 3.72 | serum total cholesterol (Rattus norvegicus [24]): 161 mg/dL | Serum total triglycerides (Rattus norvegicus [25]): 87.8 mg/dL | Liver TG (Rattus norvegicus [26]): 4.82 | Serum total triglycerides (Rattus norvegicus [27]): 313 mg/dL | Alpha-lipoprotein cholesterol (Rattus norvegicus [28]): 46 mg/dL | Ratio [29]: 2.79 | Serum total triglycerides (Rattus norvegicus [30]): 148 mg/dL | Alpha-lipoprotein cholesterol (Rattus norvegicus [31]): 43.8 mg/dL | Ratio [32]: 1.75 | Ratio [33]: 1.39 | Serum total triglycerides (Rattus norvegicus [34]): 147 mg/dL | Alpha-lipoprotein cholesterol (Rattus norvegicus [35]): 40.8 mg/dL

Reference: ChEMBL document CHEMBL1121938, “Hypocholesterolemic and antiaggregatory properties of 2-hydroxytetronic acid redox analogues an their relationship to clofibric acid” (1982)
